pKi: −log10 of the molar value.
What was measured:
[1] = Selectivity for human P2Y12 receptor over P2Y1
[2] = Selectivity for human P2Y12 receptor over P2Y13
[3] = target: T1, P2Y purinoceptor 12 (Homo sapiens, UniProt Q9H244); test: Binding affinity at human recombinant P2Y12 receptor expressed in CHO cells by radioligand binding assay; format: cell-based
Method in brief: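 Washed membranes from CHO cells transfected with synthetic human P2Y12 gene. Compounds as 7-point threefold dilutions, triplicate, 1 h at room temperature. Nonspecific binding defined with 300 nM 2-MeSADP. Filtered, washed with ice-cold Tris pH 7.4. Single-site fit; IC50 converted to Ki by Cheng–Prusoff, geometric mean of n≥2.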

[4] = target: T1, P2Y purinoceptor 12; test: Ratio of compound IC50 to thienopyrimidine IC50 for P2Y12 receptor in human platelet rich plasma assessed as inhibition of ADP-induced platelet aggregation by light transmission aggregometry
Method in brief: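 Human platelet-rich plasma was pre-incubated 5 min at 37 °C with compound across seven concentrations (10 down to 0.156). Aggregation was started with ADP (20, final) and followed by light transmission at 626 nm for 15 min at 37 °C. Duplicate concentration-response data were read at the 15-min end-point. IC50 was divided by the IC50 of the thienopyrimidine reference run on the same plate.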

[5] = target: T1, P2Y purinoceptor 12; test: Ratio of compound IC50 to AZD-6140 IC50 for P2Y12 receptor in human platelet rich plasma assessed as inhibition of ADP-induced platelet aggregation by light transmission aggregometry
Method in brief: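 Human platelet-rich plasma was pre-incubated 5 min at 37 °C with compound across seven concentrations (10 down to 0.156). Aggregation was started with ADP (20, final) and followed by light transmission at 626 nm for 15 min at 37 °C. Duplicate concentration-response data were read at the 15-min end-point. IC50 was divided by the IC50 of AZD-6140 run on the same plate.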

T1 sequence (Q9H244 whole entry): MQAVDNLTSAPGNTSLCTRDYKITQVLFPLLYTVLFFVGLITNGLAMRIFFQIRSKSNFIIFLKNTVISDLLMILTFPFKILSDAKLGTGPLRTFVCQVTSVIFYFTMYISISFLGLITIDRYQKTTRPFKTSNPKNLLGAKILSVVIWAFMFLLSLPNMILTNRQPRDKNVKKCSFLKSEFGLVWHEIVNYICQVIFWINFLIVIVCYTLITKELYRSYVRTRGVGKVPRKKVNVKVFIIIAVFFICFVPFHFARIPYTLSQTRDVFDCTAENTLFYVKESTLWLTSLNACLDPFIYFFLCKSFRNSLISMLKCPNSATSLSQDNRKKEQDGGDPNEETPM

Row | Compound | fold change (FC) [1] | fold change (FC) [2] | pKi [3] | Ratio IC50 [4] | Ratio IC50 [5]
1 | CCCCCOC(=O)N1CCN(C(=O)[C@H](CCC(=O)O)NC(=O)c2nc(OCCOC)cc(-c3ccccc3)n2)CC1 | > 340 | > 340 | 8.92 |  | 
2 | CCCCCOC(=O)N1CCN(C(=O)[C@H](CCC(=O)O)NC(=O)c2cc(N3CCC(OCCOC)CC3)nc(-c3ccccc3)n2)CC1 | > 340 | > 340 | 8.28 | 0.2 | 0.8
3 | CCCCCOC(=O)N1CCN(C(=O)[C@H](CCC(=O)O)NC(=O)c2cc(OCCN(CC)CC)nc(-c3ccccc3)n2)CC1 | > 340 | > 340 | 7.57 | 2.4 | 17
4 | CCCCOC(=O)N1CCN(C(=O)[C@H](CCC(=O)O)NC(=O)c2cc(OCCOC)nc(-c3ccccc3)n2)CC1 | > 340 | > 340 | 7.92 | 1 | 3.7
5 | CCCCCOC(=O)N1CCN(C(=O)[C@H](CCC(=O)O)NC(=O)c2nc(OCCN(CC)CC)cc(-c3ccccc3)n2)CC1 | > 340 | > 340 | 6.74 |  | 
6 | CCCCCOC(=O)N1CCN(C(=O)[C@H](CCC(=O)O)NC(=O)c2nc(-c3ccccc3)cc(N3CCN(CC(=O)N(C)C)CC3)n2)CC1 | > 340 | > 340 | 8.17 | 0.8 | 3.5
7 | CCCCCOC(=O)N1CCN(C(=O)[C@H](CCC(=O)O)NC(=O)c2cc(N3CCC(C(=O)N4CCC4)CC3)nc(-c3ccccc3)n2)CC1 | > 340 | > 340 | 9.08 | 0.04 | 0.3
8 | CCCCCOC(=O)N1CCN(C(=O)[C@H](CCC(=O)O)NC(=O)c2cc(N3CCC(CCN4CCCC4)CC3)nc(-c3ccccc3)n2)CC1 | > 340 | > 340 | 8.68 | 0.1 | 0.5
9 | CCCCCOC(=O)N1CCN(C(=O)[C@H](CCC(=O)O)NC(=O)c2cc(NC3CCN(C(C)C)CC3)nc(-c3ccccc3)n2)CC1 | > 340 | > 340 | 8.03 | 0.9 | 3.5
10 | CCCCOC(=O)N1CCN(C(=O)[C@H](CCC(=O)O)NC(=O)c2cc(OCC3CCCO3)nc(-c3ccccc3)n2)CC1 (stereo not given in full) | > 340 | > 340 | 7.26 | 1.4 | 3.8
11 | CCCCCOC(=O)N1CCN(C(=O)[C@H](CCC(=O)O)NC(=O)c2nc(NC3CCN(C(C)C)CC3)cc(-c3ccccc3)n2)CC1 | > 340 | > 340 | 7.46 |  | 
12 | CCCCCOC(=O)N1CCN(C(=O)[C@H](CCC(=O)O)NC(=O)c2cc(N3CCN(C(N)=O)CC3)nc(-c3ccccc3)n2)CC1 | > 340 | > 340 | 8.92 | 0.2 | 0.8
13 | CCCCCOC(=O)N1CCN(C(=O)[C@H](CCC(=O)O)NC(=O)c2cc(N3CCC(CNCC)CC3)nc(-c3ccccc3)n2)CC1 | > 340 | > 340 | 8.66 | 0.1 | 0.7
14 | CCCCCOC(=O)N1CCN(C(=O)[C@H](CCC(=O)O)NC(=O)c2nc(-c3ccccc3)cc(N3CCNCC3)n2)CC1 | > 340 | > 340 | 7.66 | 1.1 | 6
15 | CCCCCOC(=O)N1CCN(C(=O)[C@H](CCC(=O)O)NC(=O)c2cc(N3CCN(CCOC)CC3)nc(-c3ccccc3)n2)CC1 | > 340 | > 340 | 8.64 | 0.3 | 1.5
16 | CCCCCOC(=O)N1CCN(C(=O)[C@H](CCC(=O)O)NC(=O)c2nc(-c3ccccc3)cc(N3CCC(CCN4CCCC4)CC3)n2)CC1 | > 340 | > 340 | 8.38 | 0.4 | 1.7

Row | Compound | fold change (FC) [1] | fold change (FC) [2] | pKi [3] | Ratio IC50 [4] | Ratio IC50 [5]
17 | CCCCCOC(=O)N1CCN(C(=O)[C@H](CCC(=O)O)NC(=O)c2nc(NCCCN(C)C)cc(-c3ccccc3)n2)CC1 | > 340 | > 340 | 7.42 |  | 
18 | CCCCCOC(=O)N1CCN(C(=O)[C@H](CCC(=O)O)NC(=O)c2cc(OCCCN3CCOCC3)nc(-c3ccccc3)n2)CC1 | > 340 | > 340 | 8.55 | 1.4 | 8.3
19 | CCCCCOC(=O)N1CCN(C(=O)[C@H](CCC(=O)O)NC(=O)c2nc(OCC3CCNCC3)cc(-c3ccccc3)n2)CC1 | > 340 | > 340 | 7.51 | 1.7 | 8.5
20 | CCCCOC(=O)N1CCN(C(=O)[C@H](CCC(=O)O)NC(=O)c2cc(OC3CCNCC3)nc(-c3ccccc3)n2)CC1 | > 340 | > 340 | 7.96 | 0.3 | 1.7
21 | CCCCCOC(=O)N1CCN(C(=O)[C@H](CCC(=O)O)NC(=O)c2nc(NCCOC)cc(-c3ccccc3)n2)CC1 | > 340 | > 340 | 8.28 |  | 
22 | CCCCCOC(=O)N1CCN(C(=O)[C@H](CCC(=O)O)NC(=O)c2nc(-c3ccccc3)cc(N3CCC(CCN)CC3)n2)CC1 | > 340 | > 340 | 8.52 | 0.4 | 1.9
23 | CCCCCOC(=O)N1CCN(C(=O)[C@H](CCC(=O)O)NC(=O)c2nc(-c3ccccc3)cc(N3CCC(OCCO)CC3)n2)CC1 | > 340 | > 340 | 8.00 |  | 
24 | CCCCCOC(=O)N1CCN(C(=O)[C@H](CCC(=O)O)NC(=O)c2nc(-c3ccccc3)cc(N3CCOCC3)n2)CC1 | > 340 | > 340 | 7.96 |  | 
25 | CCCCCOC(=O)N1CCN(C(=O)[C@H](CCC(=O)O)NC(=O)c2cc(N3CCC(C)CC3)nc(-c3ccccc3)n2)CC1 | > 340 | > 340 | 8.12 |  | 
26 | CCCCCOC(=O)N1CCN(C(=O)[C@H](CCC(=O)O)NC(=O)c2nc(-c3ccccc3)cc(N3CCN(C(=O)N(C)C)CC3)n2)CC1 | > 340 | > 340 | 7.85 |  | 
27 | CCCCCOC(=O)N1CCN(C(=O)[C@H](CCC(=O)O)NC(=O)c2nc(-c3ccccc3)cc(N3CCC(COCCOC)CC3)n2)CC1 | > 340 | > 340 | 8.09 |  | 
28 | CCCCOC(=O)N1CCN(C(=O)[C@H](CCC(=O)O)NC(=O)c2cc(OC(CC)C(=O)N(CC)CC)nc(-c3ccccc3)n2)CC1 (stereo not given in full) | > 340 | > 340 | 6.91 |  | 
29 | CCCCCOC(=O)N1CCN(C(=O)[C@H](CCC(=O)O)NC(=O)c2nc(-c3ccccc3)cc(N3CCC(OC)CC3)n2)CC1 | > 340 | > 340 | 8.13 |  | 
30 | CCCCCOC(=O)N1CCN(C(=O)[C@H](CCC(=O)O)NC(=O)c2nc(NCC3CCNC3)cc(-c3ccccc3)n2)CC1 (stereo not given in full) | > 340 | > 340 | 7.72 |  | 
31 | CCCCOC(=O)N1CCN(C(=O)[C@H](CCC(=O)O)NC(=O)c2cc(N3CCC(N4CCCC4)CC3)nc(-c3ccccc3)n2)CC1 |  |  | 8.77 | 0.2 | 0.8
32 | CCCCCOC(=O)N1CCN(C(=O)[C@H](CCC(=O)O)NC(=O)c2nc(-c3ccccc3)cc(N3CCC(CCOC)CC3)n2)CC1 | > 340 | > 340 | 8.08 |  | 

— ChEMBL document CHEMBL1156077, “Piperazinyl-glutamate-pyrimidines as potent P2Y12 antagonists for inhibition of platelet aggregation” (Bioorg Med Chem Lett, 2009)
